Experimental data from article PMC6785838 (Journal of peptide science : an official publication of the …, 2019).

How the values were obtained:
[1] = Stability test of Sec-containing peptides in oxygenated buffer; assay type: physicochemical; conditions: for β-syn elimination: dehydroalanine-containing peptide (species D) by MS: 96 h in oxygenated KP buffer pH 8.0, 25 °C, positive ESI-MS, linear ion trap; for Deselenization seen as red selenium precipitate / color change: peptide 1 mM in oxygenated KP buffer pH 8.0, 96 h, visual inspection
Procedure, shortened: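 Test peptides incubated in oxygenated KP buffer, pH 8.0, at 25 °C. Aliquots taken at 24, 48 and 96 h and centrifuged to pellet precipitated selenium. For MS, samples from time zero and 96 h were infused through a guard column at 10 μL/min into 100 μL/min 50/50 water/acetonitrile with 0.1% formic acid, using positive ESI and a linear ion trap scan over m/z 200–1800. Tubes with 1 mM peptide were photographed.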

[2] = cited from earlier work

Row | Compound | β-syn elimination: dehydroalanine-containing peptide (species D) by MS [1] | Deselenization seen as red selenium precipitate / color change [1] | Water solubility [2]
1 | H-Sec-Gly-Thr-Thr-Val-Arg-Asp-Tyr-Thr-Gln-OH [peptide 12] | β-syn elimination occurred | red precipitate clearly forms | –
2 | H-(αMe)Sec-Gly-Thr-Thr-Val-Arg-Asp-Tyr-Thr-Gln-OH [peptide 11] | absent | no color change was observed | –
3 | O=c1c2ccccc2[se]n1-c1ccccc1 [ebselen, 2-phenyl-1,2-benzisoselenazol-3(2H)-one] | – | – | not water soluble
